According to ChEMBL document CHEMBL1781932 (J Med Chem, 2011):
Converted amounts (≈) assume the structure as drawn.

Columns and labels:
[1] = AUC (0 to infinity) in Sprague-Dawley rat at 1 mg/kg, iv administered as single dose measured after 24 to 48 hrs; type: ADME, organism-based; parameters: time infinity, dose 1 mg/kg, route intravenous; conditions: plasma
Summary of the method: (§1)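 Sprague-Dawley rats (n = 3) were fasted overnight (minimum 12 h) and given a single dose, iv 1 mg/kg or oral 10 mg/kg, in sterile water. Samples were taken over 24–48 h. PK parameters came from noncompartmental analysis.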

[2] = Clearance in Sprague-Dawley rat at 1 mg/kg, iv administered as single dose measured after 24 to 48 hrs; type: ADME, organism-based; parameters: dose 1 mg/kg, route intravenous; conditions: in vivo; summary of the method: as §1
[3] = Apparent volume of distribution in Sprague-Dawley rat at 1 mg/kg, iv administered as single dose measured after 24 to 48 hrs; conditions: in vivo
[4] = Elimination half life in Sprague-Dawley rat at 1 mg/kg, iv administered as single dose; type: ADME, organism-based; parameters: dose 1 mg/kg, route intravenous; conditions: in vivo, read-out: beta t1/2 (converted); summary of the method: as §1
Rattus norvegicus = experiment: Oral bioavailability in Sprague-Dawley rat at 10 mg/kg administered as single dose; type: ADME, organism-based; conditions: in vivo; summary of the method: as §1
Staphylococcus aureus [5] = experiment: Antimicrobial activity against tetracycline-susceptible Staphylococcus aureus Smith isolate 100 infected in po dosed mouse systemic infection model assessed as survival of mouse administered 60 mins post infection measured after 48 hrs; type: functional; conditions: Smith isolate 100, po, read-out: PD50
Summary of the method: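 Mouse septicemia model with S. aureus ATCC 13709 in 5% mucin, inoculated intraperitoneally at 2.1×10^6 cfu/mouse. Oral gavage dosing began 60 min post-infection at 0.3–30 mg/kg in sterile water, 6 mice/dose group, with untreated infection controls. Survival was assessed over 48 h. PD50 was obtained by Probit analysis with 95% CI.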

Staphylococcus aureus [6] = experiment: Antimicrobial activity against tetracycline-susceptible Staphylococcus aureus Smith isolate 100 infected in iv dosed mouse systemic infection model assessed as survival of mouse administered 60 mins post infection measured up to 48 hrs; type: functional; conditions: Smith isolate 100, iv, read-out: PD50
Summary of the method: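 Mouse septicemia model with S. aureus ATCC 13709 mixed with 5% mucin, given intraperitoneally at 2.1×10^6 cfu/mouse. Compound was dosed intravenously 60 min after infection at 0.3–30 mg/kg in sterile water, 6 mice/dose group, with untreated infection controls. Survival was followed over 48 h. PD50 was derived by Probit analysis with 95% CI.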

Staphylococcus aureus [7] = experiment: Antimicrobial activity against tetracycline-susceptible Staphylococcus aureus isolate 101 by CLSI dilution method; type: functional
Staphylococcus aureus [8] = experiment: Antimicrobial activity against methicillin-, tetracycline-resistant Staphylococcus aureus isolate 161 harboring tetM gene by CLSI dilution method; type: functional
Staphylococcus aureus [9] = experiment: Antimicrobial activity against tetracycline-resistant Staphylococcus aureus isolate 158 harboring tetK gene by CLSI dilution method; type: functional
Enterococcus faecalis [10] = experiment: Antimicrobial activity against tetracycline-susceptible Enterococcus faecalis isolate 103 by CLSI dilution method; type: functional
Summary of the method: (§2)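 Broth microdilution per CLSI in fresh cation-adjusted Mueller Hinton broth, kept at 4 °C before testing, with defibrinated horse blood added as appropriate. Strains were from ATCC. MIC in µg/mL. Runs were accepted when comparator antibiotics against ATCC quality-control strains fell within recommended ranges.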

Enterococcus faecalis [11] = experiment: Antimicrobial activity against tetracycline-resistant Enterococcus faecalis isolate 159 harboring […] gene by CLSI dilution method; type: functional
Streptococcus pneumoniae [12] = experiment: Antimicrobial activity against tetracycline-susceptible Streptococcus pneumoniae isolate 106 by CLSI dilution method; type: functional; summary of the method: as §2
Streptococcus pneumoniae [13] = experiment: Antimicrobial activity against tetracycline-resistant Streptococcus pneumoniae isolate 160 harboring tetM gene by CLSI dilution method; type: functional
Escherichia coli [14] = experiment: Antimicrobial activity against tetracycline-susceptible Escherichia coli isolate 107 by CLSI dilution method; type: functional; summary of the method: as §2
Escherichia coli [15] = experiment: Antimicrobial activity against tetracycline-resistant Escherichia coli isolate 155 harboring tetA gene by CLSI dilution method; type: functional
Acinetobacter baumannii = experiment: Antimicrobial activity against tetracycline-susceptible Acinetobacter baumannii isolate 110 by CLSI dilution method; type: functional; summary of the method: as §2
Pseudomonas aeruginosa = experiment: Antimicrobial activity against tetracycline-susceptible Pseudomonas aeruginosa isolate 111 by CLSI dilution method; type: functional; summary of the method: as §2
Enterobacter cloacae = experiment: Antimicrobial activity against tetracycline-susceptible Enterobacter cloacae isolate 108 by CLSI dilution method; type: functional; summary of the method: as §2
Klebsiella pneumoniae [16] = experiment: Antimicrobial activity against tetracycline-susceptible Klebsiella pneumoniae isolate 109 by CLSI dilution method; type: functional; summary of the method: as §2
Klebsiella pneumoniae [17] = experiment: Antimicrobial activity against tetracycline-resistant Klebsiella pneumoniae isolate 153 harboring tetA gene by CLSI dilution method; type: functional
[18] = Cmax in Sprague-Dawley rat at 1 mg/kg, iv administered as single dose measured after 24 to 48 hrs; type: ADME, organism-based; parameters: dose 1 mg/kg, route intravenous; conditions: in vivo; summary of the method: as §1
Staphylococcus aureus [19] = experiment: Antimicrobial activity against tetracycline-susceptible Staphylococcus aureus Smith isolate 100 by CLSI dilution method; type: functional

Compound | AUC(0-inf) [1] | clearance [2] | Vd [3] | half-life [4] | MIC (Staphylococcus aureus [7]) | MIC (Staphylococcus aureus [8]) | MIC (Staphylococcus aureus [9]) | MIC (Enterococcus faecalis [10]) | MIC (Enterococcus faecalis [11]) | MIC (Streptococcus pneumoniae [12]) | MIC (Streptococcus pneumoniae [13]) | MIC (Escherichia coli [14]) | MIC (Escherichia coli [15]) | MIC (Acinetobacter baumannii) | MIC (Pseudomonas aeruginosa) | MIC (Enterobacter cloacae) | MIC (Klebsiella pneumoniae [16]) | MIC (Klebsiella pneumoniae [17]) | Cmax [18] | MIC (Staphylococcus aureus [19]) | other results
CN(C)[C@@H]1C(O)=C(C(N)=O)C(=O)[C@@]2(O)C(O)=C3C(=O)c4c(cc5ccc(CN6CC(F)C6)cc5c4O)C[C@H]3C[C@@H]12 | 3460 ng·h/mL | 4.82 mL/min/kg | 1.4 L/kg | 3.35 h | 0.5 µg/mL (≈ 0.907 µM) | 2 µg/mL (≈ 3.63 µM) | 0.5 µg/mL (≈ 0.907 µM) | 0.5 µg/mL (≈ 0.907 µM) | 2 µg/mL (≈ 3.63 µM) | 0.125 µg/mL (≈ 0.227 µM) | 0.25 µg/mL (≈ 0.453 µM) | 2 µg/mL (≈ 3.63 µM) | 8 µg/mL (≈ 14.5 µM) | 1 µg/mL (≈ 1.81 µM) | > 32 µg/mL | 8 µg/mL (≈ 14.5 µM) | 8 µg/mL (≈ 14.5 µM) | 16 µg/mL (≈ 29 µM) | 814 ng/mL |  | F (Rattus norvegicus): 18%; ED50 (Staphylococcus aureus [5]): 12.2 mg/kg; ED50 (Staphylococcus aureus [6]): 0.36 mg/kg
COc1c2c(c(O)c3cc(CN4CCC4)ccc13)C(=O)C1=C(O)[C@]3(O)C(=O)C(C(N)=O)=C(O)[C@@H](N(C)C)[C@@H]3C[C@@H]1C2 | 1650 ng·h/mL | 10.2 mL/min/kg | 4.65 L/kg | 5.26 h | 0.0625 µg/mL (≈ 0.111 µM) | 0.5 µg/mL (≈ 0.887 µM) | 0.0625 µg/mL (≈ 0.111 µM) | 0.0625 µg/mL (≈ 0.111 µM) | 1 µg/mL (≈ 1.77 µM) | 0.0156 µg/mL (≈ 0.0277 µM) | 0.0625 µg/mL (≈ 0.111 µM) | 0.25 µg/mL (≈ 0.444 µM) | 8 µg/mL (≈ 14.2 µM) | 1 µg/mL (≈ 1.77 µM) | 32 µg/mL (≈ 56.8 µM) | 1 µg/mL (≈ 1.77 µM) | 1 µg/mL (≈ 1.77 µM) | 8 µg/mL (≈ 14.2 µM) | 618 ng/mL | 0.0625 µg/mL (≈ 0.111 µM) | ED50 (Staphylococcus aureus [5]): > 20 mg/kg; ED50 (Staphylococcus aureus [6]): 0.36 mg/kg
CN(C)[C@@H]1C(O)=C(C(N)=O)C(=O)[C@@]2(O)C(O)=C3C(=O)c4c(c(F)c5ccc(CN6CC(F)C6)cc5c4O)C[C@H]3C[C@@H]12 | 1040 ng·h/mL | 16.1 mL/min/kg | 3.06 L/kg | 2.22 h | 0.5 µg/mL (≈ 0.878 µM) | 1 µg/mL (≈ 1.76 µM) | 0.25 µg/mL (≈ 0.439 µM) | 0.25 µg/mL (≈ 0.439 µM) | 1 µg/mL (≈ 1.76 µM) | 0.25 µg/mL (≈ 0.439 µM) |  | 4 µg/mL (≈ 7.02 µM) | 8 µg/mL (≈ 14 µM) | 1 µg/mL (≈ 1.76 µM) | > 32 µg/mL | 8 µg/mL (≈ 14 µM) | 4 µg/mL (≈ 7.02 µM) | 8 µg/mL (≈ 14 µM) | 358 ng/mL | 1 µg/mL (≈ 1.76 µM) | F (Rattus norvegicus): 16.7%
COc1c2c(c(O)c3cc(CNCC(C)C)ccc13)C(=O)C1=C(O)[C@]3(O)C(=O)C(C(N)=O)=C(O)[C@@H](N(C)C)[C@@H]3C[C@@H]1C2 | 815 ng·h/mL | 20.5 mL/min/kg | 9.6 L/kg | 5.4 h |  | 2 µg/mL (≈ 3.45 µM) | 0.016 µg/mL (≈ 0.0276 µM) | 0.0625 µg/mL (≈ 0.108 µM) | 2 µg/mL (≈ 3.45 µM) | 0.0156 µg/mL (≈ 0.0269 µM) | 0.125 µg/mL (≈ 0.216 µM) | 1 µg/mL (≈ 1.73 µM) | 4 µg/mL (≈ 6.9 µM) | 0.25 µg/mL (≈ 0.431 µM) | 16 µg/mL (≈ 27.6 µM) | 2 µg/mL (≈ 3.45 µM) | 1 µg/mL (≈ 1.73 µM) | 8 µg/mL (≈ 13.8 µM) | 414 ng/mL | 0.5 µg/mL (≈ 0.863 µM) | F (Rattus norvegicus): 2.7%; ED50 (Staphylococcus aureus [6]): < 0.3 mg/kg
CN(C)c1cc(NC(=O)CNC(C)(C)C)c(O)c2c1C[C@H]1C[C@H]3[C@H](N(C)C)C(O)=C(C(N)=O)C(=O)[C@@]3(O)C(O)=C1C2=O [TIGECYCLINE] | 1050 ng·h/mL |  |  | 4.6 h | 0.0625 µg/mL (≈ 0.107 µM) | 0.125 µg/mL (≈ 0.213 µM) | 0.0625 µg/mL (≈ 0.107 µM) | 0.0313 µg/mL (≈ 0.0534 µM) | 0.0625 µg/mL (≈ 0.107 µM) | 0.0156 µg/mL (≈ 0.0266 µM) | 0.0156 µg/mL (≈ 0.0266 µM) | 0.0313 µg/mL (≈ 0.0534 µM) | 0.5 µg/mL (≈ 0.854 µM) | 0.25 µg/mL (≈ 0.427 µM) | 8 µg/mL (≈ 13.7 µM) | 0.25 µg/mL (≈ 0.427 µM) | 0.125 µg/mL (≈ 0.213 µM) | 1 µg/mL (≈ 1.71 µM) | 428 ng/mL | 0.0625 µg/mL (≈ 0.107 µM) | ED50 (Staphylococcus aureus [6]): 0.35 mg/kg
COc1c2c(c(O)c3cc(CN4CC(F)C4)ccc13)C(=O)C1=C(O)[C@]3(O)C(=O)C(C(N)=O)=C(O)[C@@H](N(C)C)[C@@H]3C[C@@H]1C2 | 451 ng·h/mL | 63.9 mL/min/kg | 5.06 L/kg | 1.5 h | 0.25 µg/mL (≈ 0.43 µM) | 1 µg/mL (≈ 1.72 µM) | 0.125 µg/mL (≈ 0.215 µM) | 0.125 µg/mL (≈ 0.215 µM) | 2 µg/mL (≈ 3.44 µM) | 0.0156 µg/mL (≈ 0.0268 µM) | 0.0313 µg/mL (≈ 0.0538 µM) | 2 µg/mL (≈ 3.44 µM) | 8 µg/mL (≈ 13.8 µM) | 0.25 µg/mL (≈ 0.43 µM) | 32 µg/mL (≈ 55 µM) | 8 µg/mL (≈ 13.8 µM) | 4 µg/mL (≈ 6.88 µM) | 8 µg/mL (≈ 13.8 µM) | 237 ng/mL | 1 µg/mL (≈ 1.72 µM) | F (Rattus norvegicus): 17.7%
